Assay outcomes from PubChem BioAssay.
INS-1E GSIS act = primary screen for activators of insulin secretion dependent on glucose, INS-1E cells, GLuc reporter luminescence; INS-1E GLuc reporter insulin secretion, 2-3 h; activation, % at 16.6 µM; 370,000 tested, 0.61% active;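 active means lowest replicate activation of at least 40%, so every replicate reaches that level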;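 further: 0% = median of neutral control wells and 100% = median of IBMX positive control wells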
AF4-AF9 inh = MLL-AF4/AF9 protein interaction inhibition; 350,000 tested, 0.47% active; P42568; AlphaScreen, biotin-AF4 peptide binding to FLAG-AF9; inhibition, % at 10 µM; AID 651704;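 active means every replicate reaching a set inhibition limit, whatever the replicate mean, cut at about 25% in these data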;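 further: 0% = plate neutral control median and 100% = total signal loss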
E-selectin induc = induces E-selectin expression in human endothelial cells | P16581 | HUVEC E-selectin immunofluorescence imaging; normalized: neutral wells 0, TNF-alpha wells 100 | activation, % at 7.58 µM | 260,000 tested, 0.37% active | AID 686992;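 active means mean E-selectin-positive cell signal at least 10% of the positive control, reached in at least 60% of replicates, without over 20% cell loss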
Target sequence (P16581 whole entry, looked up): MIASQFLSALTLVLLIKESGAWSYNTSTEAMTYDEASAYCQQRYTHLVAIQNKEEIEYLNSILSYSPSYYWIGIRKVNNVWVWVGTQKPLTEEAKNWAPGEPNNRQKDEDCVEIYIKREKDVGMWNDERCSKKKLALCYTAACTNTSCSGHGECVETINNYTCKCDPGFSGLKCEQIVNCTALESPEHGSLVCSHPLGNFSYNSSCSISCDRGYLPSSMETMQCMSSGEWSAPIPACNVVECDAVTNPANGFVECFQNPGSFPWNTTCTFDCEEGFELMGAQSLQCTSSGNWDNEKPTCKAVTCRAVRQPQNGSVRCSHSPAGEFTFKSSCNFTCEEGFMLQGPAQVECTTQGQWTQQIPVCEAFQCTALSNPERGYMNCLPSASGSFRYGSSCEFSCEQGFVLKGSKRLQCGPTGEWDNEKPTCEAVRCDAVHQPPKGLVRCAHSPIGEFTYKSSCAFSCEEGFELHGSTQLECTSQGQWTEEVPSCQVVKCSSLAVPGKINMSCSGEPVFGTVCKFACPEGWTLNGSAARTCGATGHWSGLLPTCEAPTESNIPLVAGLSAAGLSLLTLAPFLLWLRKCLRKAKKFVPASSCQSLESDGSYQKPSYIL
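Assay system: HUVEC, human umbilical vein endothelial cells / Amount: 3,000 HUVEC/well / Controls: TNF-alpha positive control, DMSO neutral control / Compound dosing: single concentration / Medium: EGM-2 over gelatin coat / Evaluation: percent E-selectin-positive cells / Signal: immunofluorescence imaging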
rRNA inh HTS = inhibitors of bacterial rRNA selective over humanized ribosomes | E. coli WT GFP vs humanized-ribosome RFP mutants, fluorescence, 24 h; hits give low values; DMSO median 0, no signal -100 | GFP signal change (wild-type ribosome), % (test concentration not listed) | 350,000 tested, 1.6% active | AID 720706;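 active means significant combined selectivity score with lowered wild-type GFP, culture density cut under 30%, mutant RFP and density less affected; inactive means any of these conditions unmet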
RAD52 anneal inh = inhibitors of human RAD52 DNA annealing; P43351; recombinant RAD52 DNA annealing, FRET fluorescence; inhibition, % at 18.7 µM; 360,000 tested, 0.46% active;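 active means every replicate showing at least 50% inhibition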
RAD54 inh = RAD54 (human) branch migration inhibition. RAD54 Holliday junction branch migration, FAM/BHQ fluorescence. inhibition, % at 10.4 µM. 360,000 tested, 0.14% active. AID 602329;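 active means mean normalized replicate activity at least 40 and at least half of replicates scoring 40 or more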;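 further: 0% = median of neutral control wells and 100% = median of positive control wells; inhibitors cause a drop in the FAM fluorescence signal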
Active calls of the source: *; u = inconclusive; x = no result shown; ! = a repeat was not active. This is a sample that favours compounds with a hit; in the whole collection about 2.6% have one here.

SMILES	INS-1E GSIS act	AF4-AF9 inh	E-selectin induc	rRNA inh HTS	RAD52 anneal inh	RAD54 inh
CN1C(=O)c2cc(NC(=O)c3ccc(F)cc3)ccc2OC[C@H]2O[C@@H](CC(=O)NCC3CCCCC3)CC[C@H]21	-40	0	0	-5	2	-17
CCN(CC)C(=O)c1[nH]cnc1C(=O)Nc1cccc(C)c1	x	2	1	-3	3	-1
COc1ccc(-c2ccc([C@@H]3[C@H](C#N)N(C(=O)NC4CCCCC4)[C@H]3CO)cc2)cc1	1	1	0	-4	-7	9
CCC(=O)N1CCCCN2[C@H](CO)[C@H](c3ccc(/C=C/c4ccccc4)cc3)[C@@H]2C1	-13	3	0	-54	-14	0
CC(C)(C)c1ccc(NC(=O)N2CCCN(c3ccc([N+](=O)[O-])cn3)CC2)cc1	-1	5	76*	-34	-15	-11
O=C(Nc1ccccc1F)N1CCCCN2[C@H](CO)[C@H](c3ccc(-c4cccnc4)cc3)[C@@H]2C1	7	-5	0	0	4	-5
CN(C)CCNCCCNc1c2ccccc2nc2cccc([N+](=O)[O-])c12	x	17	0	5	81*	x
Cc1cccc(CN2C(=O)CSc3ccc(C(=O)NC4CC4)cc32)c1	191*	-4	x	-4	-14	-2
O=C(c1cc2c(c(-c3cccc(Br)c3)n1)[C@@H](CCO)NC2)N1CCCCC1	-7	x	132*	0	x	x
C[C@H](CO)N1C[C@H](C)[C@@H](CN(C)C)Oc2ncc(-c3cccc(C(=O)N(C)C)c3)cc2C1=O	31	0	0	7	-1	8
CCOc1ccc(CN(C)CC(=O)NCc2ccccc2Cl)cc1	-23	-3	0	-28*	-15	x
CCSc1ccc(-c2nn(-c3ccccc3)cc2/C=C(/C#N)C(=O)NC)cc1	65*	x	x	x	x	0
Cc1ccc(-c2csc(N3C(=N)SCC3=O)n2)cc1	13	-3	x	1	-17	x
CN(C)Cc1cn(CC[C@@H]2CC[C@@H](NC(=O)Nc3ccccc3F)[C@H](CO)O2)nn1	9	-1	0	4	-9	-6
C[C@@H]1CCCCO[C@H](CN(C)CC2CC2)[C@H](C)CN([C@@H](C)CO)C(=O)c2cc(NS(=O)(=O)c3cccs3)ccc2O1	0	-9	0	1	24	x
O=C(CSc1nnnn1-c1ccccc1)CSc1nnnn1-c1ccccc1	-1	-1	x	-28*	-52	-4
O=C(NC1CCCCC1)c1cccnc1Sc1ccccc1	62*	-1	x	10	-31	x
C/C=C/c1ccc(C2[C@H]3CNC[C@@H]2N3Cc2cc(-c3ccccc3)on2)cc1 (some centres undefined)	72*!	9	0	-60	52*!	x
O=CN/N=C/c1c(O)ccc2ccccc12	-7	-5	10	-20*	-135	x
COc1cc(/C=C(\CC(=O)O)c2nc3ccccc3s2)ccc1OCC(=O)Nc1ccccc1F	-5	-2	0	-25*	-27	-1
COc1ccccc1N=Nc1ccc(O)c2ncccc12	-4	72*	0	-8	-59	-3
S=c1[nH]nc(-c2cc(-c3ccccc3)n[nH]2)n1/N=C/c1ccccc1	2	-2	0	-15*	-14	-1
CC1CCN(C(=O)CSc2nnc(-c3ccccc3F)o2)CC1	63*	-1	x	-6	-7	-6
CCCN1/C(=C2/SC(=S)N(CC)C2=O)C=Cc2ccccc21	x	x	x	x	x	-4
COc1ccc2c3c(n(C)c2c1)[C@@H](CO)NCC31CN(Cc2ccc(-c3ccccn3)cc2)C1	32	45*	0	2	96*	x
SMILES	INS-1E GSIS act	AF4-AF9 inh	E-selectin induc	rRNA inh HTS	RAD52 anneal inh	RAD54 inh
COC(=O)COc1ccc(Cl)cc1C1Nc2ccccc2C(=O)N1c1ccc(OC)cc1 (centres undefined)	12	-17	x	-25*	-1	4
O=C(c1cc(Cl)nc2ccccc12)N(Cc1nnc(-c2ccccc2Cl)o1)C1CC1	-29	0	0	-31	-18	-1
C[C@H]1CN([C@@H](C)CO)C(=O)c2cccc(NC(=O)NC3CCCCC3)c2O[C@@H]1CN(C)S(=O)(=O)c1ccc(F)cc1	-9	-1	u	-1	1	1
C[C@@H]1CN([C@H](C)CO)C(=O)c2cc(NC(=O)Nc3ccccc3)ccc2O[C@@H]1CN(C)C(=O)NC1CCCCC1	-6	-1	-4	-5	-10	6
COc1ccc(CN(C)C[C@@H]2Oc3ccc(NC(=O)c4ccncc4)cc3CC(=O)N([C@H](C)CO)C[C@@H]2C)cc1	1	-1	0	-3	-16	9
CCCC#Cc1cnc2c(c1)C(=O)N([C@H](C)CO)C[C@@H](C)[C@H](CN(C)C(=O)c1ccc(F)cc1)O2	-13	-2	0	-2	13	-3
COc1ccc2[nH]c3c(=O)n(CCN4CCOCC4)cnc3c2c1	26	6	0	2	-5	1
Cc1cc(C)c(CSc2nnnn2-c2ccc(C(=O)O)cc2)c(C)c1	89*	-7	1	-11	13	x
C[C@H](CO)N1C[C@H](C)[C@H](CN(C)Cc2ccncc2)Oc2ccc(NC(=O)NC3CCCCC3)cc2C1=O	5	-1	0	-5	9	-7
COc1ccc(C(=O)Nc2ccc(S(=O)(=O)N3CCCC3)cc2)cc1	0	1	x	-32*	-12	x
CN(C)C(=O)CN1c2cccc3cccc(c23)S1(=O)=O	3	-5	0	11	-10	-1
C/C(=N\NC(=O)c1ccc(Cl)c(Cl)c1)c1ccc(Br)s1	102*	x	x	x	x	x
CC(=O)c1cccc(-c2cnc3c(NC=O)cc(-c4ccc(F)cc4)cn23)c1	-8	-6	0	5	-41	1
OC[C@@H]1[C@@H](c2ccccc2)C2(CN(CCC(F)(F)F)C2)N1Cc1nccs1	-4	-1	0	2	-16	x
CC(C)NC(=O)N(C)C[C@H]1OCCCC[C@@H](C)Oc2ccc(NS(=O)(=O)c3ccccc3)cc2C(=O)N([C@@H](C)CO)C[C@@H]1C	-17	-1	0	-1	3	x
CCCn1c(SCC(=O)Nc2ccccc2N2CCCCC2)nc2c1c(=O)n(C)c(=O)n2C	-48	14	x	-29*	-16	-7
CSc1nc(SC(C)C(=O)O)c2c3c(sc2n1)COC(C)(C)C3 (centres undefined)	30	4	x	-23*	-18	0
